Results collected from several papers.
Compare with care: the assays were run in different laboratories.
Target: PAS domain-containing serine/threonine-protein kinase (PASK, Homo sapiens, UniProt Q96RG2)

| SMILES | effect on | mode | technique | tested at | quantity | result |
| --- | --- | --- | --- | --- | --- | --- |
| CC/C(=N\NC(=O)NCc1cccc(O)c1)c1ccc(O)c(C)c1O | enzyme activity | inhibitor | – | 0.1 µM | inhibition | -0.2% |
| CN1CC(Oc2cnc(C#N)cc2-c2ccn3nc(NC(=O)C4CC4)cc3c2)C1 | enzyme activity | inhibitor | – | 1 µM | inhibition | -16% |
| CCCS(=O)(=O)Nc1ccc(F)c(C(=O)c2c[nH]c3ncc(-c4ccc(Cl)cc4)cc23)c1F | enzyme activity | inhibitor | – | 1 µM | inhibition | < 10% |
| CCN(CC)CCNC(=O)c1c(C)[nH]c(/C=C2\C(=O)Nc3ccc(F)cc32)c1C | enzyme activity | inhibitor | – | 0.3 µM | inhibition | -5% |
| CC(C)(C)c1nc(-c2cccc(NS(=O)(=O)c3c(F)cccc3F)c2F)c(-c2ccnc(N)n2)s1 | enzyme activity | inhibitor | radiometric | 1 µM | remaining activity | 98% |
| CNC(=O)c1cc(Oc2ccc(NC(=O)Nc3ccc(Cl)c(C(F)(F)F)c3)cc2)ccn1 | enzyme activity | inhibitor | – | 0.3 µM | inhibition | -6% |
| Cc1sc(C(=O)NC2COC2)cc1-n1cc(NC(=O)Nc2c(F)cccc2Cl)cn1 | enzyme activity | inhibitor | – | 10 µM | remaining activity | 96.1% |
| Cc1ccc(Nc2nccc(N(C)c3ccc4c(C)n(C)nc4c3)n2)cc1S(N)(=O)=O | enzyme activity | inhibitor | – | 10 µM | inhibition | 1% |
| COc1cc(Cl)c(C(=O)N[C@@H](CN[C@H]2CC[C@@H](N)CC2)Cc2ccc(C#N)cc2)cc1-c1ccc(CN[C@H](C)c2ccc(C)cc2)o1 | enzyme activity | inhibitor | – | 1 µM | remaining activity | 72% |
| COc1cc2ncnc(Nc3ccc(Oc4ccccc4)cc3C)c2cc1OC | enzyme activity | inhibitor | – | 1 µM | inhibition | -2% |
| Cc1cc(NC(=O)c2cccc3cc(-c4cccc5[nH]nc(N)c45)ccc23)ccc1F | enzyme activity | inhibitor | – | 0.1 µM | activity vs control | 89% |
| CCCOc1ccc(OC)c(F)c1C(=O)c1ccc(C(=O)N[C@@H]2CNC[C@H]2NC(=O)c2ccc3[nH]ncc3c2)cc1 | enzyme activity | inhibitor | – | 10 µM | remaining activity | 6% |
| O=C1NC(=O)c2cc(Nc3ccc(F)cc3)c(Nc3ccc(F)cc3)cc21 | cell-free assay | – | – | 0.5 µM | remaining signal | 91.3% |
